Test results: article PMC9401513 (Clinical Cancer Research, 2021)
Where a SMILES comes first, the peptide text is derived from it. [ ]: non-standard residue; d: D form. The star is where a group is joined. Dolaproine = CO[C@@H]([C@@H]1CCCN1)[C@@H](C)C(=O)O; Dil = CC[C@H](C)[C@H](NC)[C@@H](CC(=O)O)OC; Doe = c1ccc(C[C@H](N*)c2nccs2)cc1; Aib = CC(C)(N)C(=O)O

How the values were obtained:
CYP3A4 = CYP3A4 (Homo sapiens, UniProt P08684); assay: Drug-drug interaction substudy with multiple-dose fluconazole; assay type: in vivo; conditions: PF-06647020 co-administered with multiple-dose fluconazole, 11 patients
CYP3A4, sequence (P08684 whole entry): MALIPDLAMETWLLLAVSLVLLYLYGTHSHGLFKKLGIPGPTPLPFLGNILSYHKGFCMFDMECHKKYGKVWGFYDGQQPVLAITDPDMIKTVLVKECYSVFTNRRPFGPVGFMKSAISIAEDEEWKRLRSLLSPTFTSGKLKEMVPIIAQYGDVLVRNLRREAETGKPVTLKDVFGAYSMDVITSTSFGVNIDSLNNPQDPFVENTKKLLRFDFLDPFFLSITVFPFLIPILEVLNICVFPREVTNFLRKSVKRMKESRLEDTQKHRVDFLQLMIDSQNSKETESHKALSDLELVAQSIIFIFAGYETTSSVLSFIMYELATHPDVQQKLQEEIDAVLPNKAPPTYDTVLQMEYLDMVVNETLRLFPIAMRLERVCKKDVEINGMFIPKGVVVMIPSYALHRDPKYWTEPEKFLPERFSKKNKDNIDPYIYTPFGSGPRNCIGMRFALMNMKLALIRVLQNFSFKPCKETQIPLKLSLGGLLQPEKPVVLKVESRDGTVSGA
Outline: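 Single-dose test ADC was given alone in cycle 1 (reference) and co-administered with multiple-dose fluconazole in cycle 2 (test). Unconjugated payload exposure was measured as dose-normalized AUCinf and Cmax from noncompartmental analysis. Results were expressed as ratios of adjusted geometric means with 90% confidence intervals.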

[1] = Clinical pharmacokinetics; assay type: in vivo, human; conditions: 0.2 to 3.7 mg/kg every 3 weeks dose levels of PF-06647020

CC[C@H](C)[C@@H]([C@@H](CC(=O)N1CCC[C@H]1[C@H](OC)[C@@H](C)C(=O)N[C@@H](Cc1ccccc1)c1nccs1)OC)N(C)C(=O)[C@@H](NC(=O)C(C)(C)N)C(C)C [PF-06380101, auristatin-0101] (H-[Aib]V[Dil][Dolaproine]-Doe)
impact of fluconazole co-administration on overall exposure (CYP3A4): did not have a notable impact

B1: hu6M024: humanized anti-PTK7 mAb (IgG1); total antibody = conjugated or unconjugated mAb (antibody, chains of the INN, looked up, V domains shown)
VH: QVQLVQSGPEVKKPGASVKVSCKASGYTFTDYAVHWVRQAPGKRLEWIGVISTYNDYTYNNQDFKGRVTMTRDTSASTAYMELSRLRSEDTAVYYCARGNSYFYALDYWGQGTSVTVSS
VL: EIVLTQSPATLSLSPGERATLSCRASESVDSYGKSFMHWYQQKPGQAPRLLIYRASNLESGIPARFSGSGSGTDFTLTISSLEPEDFAVYYCQQSNEDPWTFGGGTKLEIK
impact of fluconazole co-administration on overall exposure (CYP3A4): did not have a notable impact
systemic exposure (AUCtau, Cmax) versus dose [1]: generally increased in a dose-related manner
